In ChEMBL document CHEMBL4513216, “Probing the Open Global Health Chemical Diversity Library for Multistage-Active Starting Points for Next-Generation Antimalarials” (ACS Infect Dis, 2020):

Assay: Toxicity liver stage against HepG2, at 10uM
Assay type: cell-based
Set-up: test concentration 10 uM, cell line HepG2-A16-CD81EGFP
Settings: human, HepG2-A16-CD81EGFP cells; read-out: INHIBITION
Procedure, shortened: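 Uninfected HepG2-A16-CD81EGFP cells, 3 × 10^3 per well, 1536-well, plated on prespotted compound at 10 μM final, parasite-free screening media added to match infected plates; puromycin 10 μM positive, DMSO 0.5% negative; run in parallel with 48 h PbLuc assay at 37 °C, 5% CO2; viability by CellTiter-Glo luminescence, normalized to controls.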

Structure (SMILES) | cytotoxicity at 10 µM [%]
CC(C)c1cc(=O)[nH]c(-c2ccccc2CN2CCC(C)(C)C2)n1 | -42
CCOCCN1CCN([C@@H]2c3ccccc3C3(CCNCC3)[C@H]2O)CC1 | -0.777
CCOc1ccc(C(=O)CCC(=O)N(C)Cc2snnc2C)cc1C | -2.29
Cc1cccc2cc(CN3CCC(N4CCCC4)CC3)c(=O)[nH]c12 | -3.45
CC(C)=CCN1Cc2nnc(C3CCOCC3)n2C(Cc2c[nH]cn2)C1 (stereo not given) | -9.36
CCC[C@H]1CN(C(=O)c2cc(-c3cccs3)n(C)n2)C[C@@H]1N | -1.02
Cc1cc2c(=O)n(CCSc3ncn[nH]3)cnc2s1 | 8.87
Cc1cnccc1N1CCCN(Cc2ccc(-c3cc[nH]n3)o2)CC1 | -5.13
CN1CC2(CCNCC2)CC1C(=O)NCCCNc1cccnc1 (stereo not given) | 6.24
c1ccc(OCCCn2ccnc2-c2cn(C3CCNCC3)nn2)cc1 | -18.1
CCn1nc(CC(C)C)cc1C(=O)N1C[C@H](O)[C@@H](N2CCCCC2)C1 | 20.7
c1cn(Cc2nnc(C3CCN(C4CCOCC4)CC3)n2C2CC2)cn1 | 0.442
Cc1cc(NCC2CCCO2)cc(=O)n1C (stereo not given) | -8.19
O=C1NC(=O)c2c3c(nc(O)c21)CCCC3 | -4.69
CC(=O)N1CCCC1C(=O)NCCOc1ccc(C(C)C)cc1 (stereo not given) | -5.26
CC1CN(CC(=O)NC2CCOCC2)CCN1Cc1nccn1C (stereo not given) | -6.57
c1cncc(-c2noc(CNC3CCc4ncnn4C3)n2)c1 (stereo not given) | -5.57
Cc1cc(C(=O)N2CCCC(c3cc(C(F)(F)F)[nH]n3)C2)[nH]n1 (stereo not given) | -6.79
CC(C)n1ncc2cc(NC(=O)N3CCC(CO)CC3)cnc21 | -14.5
N#Cc1ccc(S(=O)(=O)NC(=O)COc2ccc3c(c2)CCC3)cc1 | -9.36
N#Cc1cn(C2CC2)c(=O)n(CC(O)c2ccccc2C(F)(F)F)c1=O (stereo not given) | -4.22
CC(NC(=O)c1ccsc1)c1ccc2c(c1)NC(=O)CO2 (stereo not given) | -11.7
NC(=O)CN1CCCN(C(=O)CCOc2ccccc2Cl)CC1 | -6.73
CCCc1noc(CCC(=O)N2CCCC2c2cccs2)n1 (stereo not given) | -14.4
COc1ccc(C)cc1CN(C)CC(=O)NC1(C)CCS(=O)(=O)C1 (stereo not given) | 1.28
COc1ccc(-c2noc(CN3CCCC3Cn3cccn3)n2)cc1 (stereo not given) | 2.88
COCc1nc(C(=O)N2CCCC2c2ccncc2)cs1 (stereo not given) | -11.4
O=C(c1ccc(O)nc1)N1CCC(Nc2cccnn2)CC1 | -8.83

Structure (SMILES) | cytotoxicity at 10 µM [%]
CS(=O)(=O)NC1CCCN(C(=O)NCc2cccc(F)c2)C1 (stereo not given) | -18.8
Cc1nc(CN(C)C2CCN(Cc3cccc4c3OCCO4)C2)no1 (stereo not given) | -13.9
CCc1nccn1C1CCCN(C(=O)c2ccc3[nH]nnc3c2)C1 (stereo not given) | 7.15
CC1CCCN(CCNC(=O)c2ccn(-c3ccccc3)n2)C1 (stereo not given) | -3.81
O=c1oc(-c2ccc(F)cc2)nn1CN1CCN(C2CCCC2)CC1 | -1.78
Cc1cnn(C2CN(Cc3nc(C(C)(C)C)no3)C2)c1 | -7.28
Cn1ncc2c(=O)[nH]c(CN(Cc3cccc(F)c3)C3CC3)nc21 | -13.1
O=C(NCC1CCOC1)N1CCN(Cc2ccc3c(c2)CCO3)CC1 (stereo not given) | -4.2
O=C(C1COCCO1)N1CCN(Cc2ccc3c(c2)CCO3)CC1 (stereo not given) | -5.99
CC(C)n1ccnc1CN1CCCN(C(=O)c2cc(Cl)c[nH]2)CC1 | -3.79
Cc1nc(CN2CCCC(NCCc3ccccc3Cl)C2)no1 (stereo not given) | -11.8
CC(=O)N(C)c1nc(CN2CCOC(Cn3cc(C)cn3)C2)cs1 (stereo not given) | -7
COCc1nc(C(=O)N2CCCCC2Cn2cc(C)cn2)cs1 (stereo not given) | 3.18
FC(F)CNc1cnc(C2CCNCC2)cn1 | 0.83
O[C@@]1(c2ccccn2)CC[C@H]2CN(Cc3ccccn3)C[C@H]21 | -4.97
Cn1ccnc1CN1CCCC(Cc2ccnc3ccncc23)CC1 (stereo not given) | -0.751
O=C(c1ccco1)N1C[C@H]2CCCN(Cc3ccc(F)cc3)[C@H]2C1 | 0.255
Cc1cc(CN2CC[C@]3(C[C@@H](OCC(=O)N(C)C)CO3)C2)no1 | -105
O=C1NCC[C@]12CN(CC1CCOCC1)C[C@H]2c1ccccc1 | 6.59
CC(C)N1CCO[C@H]2CN(Cc3cc[nH]n3)C[C@H]21 | -108
CCc1nc(-c2ccnc(N3CCNCC3)n2)no1 | 11.9
CN1CCN(c2ncnc3c2CCN(S(=O)(=O)C2CC2)CC3)CC1 | -112
CNC(=O)C1Cn2ccnc2C2(CCN(Cc3cccc(C)n3)CC2)O1 (stereo not given) | 7.67
CO[C@@H]1CCN(Cc2ccoc2)[C@H]1Cc1ccccc1 | 7.46
COCCN1Cc2nccn2CC(COCc2csc(C)n2)C1 (stereo not given) | 6.22
Fc1cnc(N2CCCC3(COCCN(c4nccs4)C3)C2)nc1 (stereo not given) | 1.43
COc1ccccc1CC(=O)N1C[C@@H]2CC[C@H]1CN(Cc1cscn1)C2 | -1.87
